In ChEMBL document CHEMBL2062435, “Synthesis and in vitro antibacterial activity of gemifloxacin derivatives containing a substituted benzyloxime moiety” (2012):

Experiments:
Assay type in all cases: functional
[1] = tested on: Klebsiella pneumoniae; assay: Antimicrobial activity against extended spectrum beta-lactamases-producing Klebsiella pneumoniae 10-1 after 18-24 hrs by two-fold serial dilution method
In short: (§1)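 Agar-medium twofold serial dilution against Gram-positive and Gram-negative strains; MIC taken as the lowest compound concentration giving complete inhibition of bacterial growth after incubation at 35 °C for 18-24 h.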

[2] = tested on: Staphylococcus epidermidis; assay: Antimicrobial activity against extended spectrum beta-lactamases-producing methicillin-resistant Staphylococcus epidermidis 10-10 after 18-24 hrs by two-fold serial dilution method
In short: (§2)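 Agar twofold serial dilution MIC against clinical isolates. MIC was taken as the lowest concentration giving complete inhibition of bacterial growth after incubation at 35 °C for 18-24 h.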

[3] = tested on: Escherichia coli; assay: Antimicrobial activity against Escherichia coli ATCC 25922 after 18-24 hrs by two-fold serial dilution method; in short: as §1
[4] = tested on: Klebsiella pneumoniae; assay: Antimicrobial activity against Klebsiella pneumoniae 10-4 after 18-24 hrs by two-fold serial dilution method; in short: as §1
[5] = tested on: Klebsiella pneumoniae; assay: Antimicrobial activity against Klebsiella pneumoniae 10-3 after 18-24 hrs by two-fold serial dilution method; in short: as §1
[6] = tested on: Enterococcus faecalis; assay: Antimicrobial activity against Enterococcus faecalis 10-7 after 18-24 hrs by two-fold serial dilution method; in short: as §1
[7] = tested on: Staphylococcus epidermidis; assay: Antimicrobial activity against extended spectrum beta-lactamases-producing methicillin-sensitive Staphylococcus epidermidis 10-13 after 18-24 hrs by two-fold serial dilution method; in short: as §1
[8] = tested on: Escherichia coli; assay: Antimicrobial activity against extended spectrum beta-lactamases-producing Escherichia coli 10-2 after 18-24 hrs by two-fold serial dilution method; in short: as §1
[9] = tested on: Klebsiella pneumoniae; assay: Antimicrobial activity against extended spectrum beta-lactamases-producing Klebsiella pneumoniae 10-2 after 18-24 hrs by two-fold serial dilution method; in short: as §1
[10] = tested on: Enterococcus faecalis; assay: Antimicrobial activity against Enterococcus faecalis 10-6 after 18-24 hrs by two-fold serial dilution method; in short: as §1
[11] = tested on: Pseudomonas aeruginosa; assay: Antimicrobial activity against extended spectrum beta-lactamases-producing Pseudomonas aeruginosa 10-18 after 18-24 hrs by two-fold serial dilution method; in short: as §1
[12] = tested on: Klebsiella pneumoniae; assay: Antimicrobial activity against Klebsiella pneumoniae 10-2 after 18-24 hrs by two-fold serial dilution method; in short: as §1
[13] = tested on: Staphylococcus aureus; assay: Antimicrobial activity against extended spectrum beta-lactamases-producing methicillin-resistant Staphylococcus aureus 10-11 after 18-24 hrs by two-fold serial dilution method; in short: as §2
[14] = tested on: Pseudomonas aeruginosa; assay: Antimicrobial activity against Pseudomonas aeruginosa 10-12 after 18-24 hrs by two-fold serial dilution method; in short: as §1
[15] = tested on: Staphylococcus aureus; assay: Antimicrobial activity against extended spectrum beta-lactamases-producing methicillin-sensitive Staphylococcus aureus 10-14 after 18-24 hrs by two-fold serial dilution method; in short: as §1
[16] = tested on: Escherichia coli; assay: Antimicrobial activity against extended spectrum beta-lactamases-producing Escherichia coli 10-4 after 18-24 hrs by two-fold serial dilution method; in short: as §1
[17] = tested on: Pseudomonas aeruginosa; assay: Antimicrobial activity against extended spectrum beta-lactamases-producing Pseudomonas aeruginosa 10-9 after 18-24 hrs by two-fold serial dilution method; in short: as §1
[18] = tested on: Enterococcus faecium; assay: Antimicrobial activity against Enterococcus faecium 10-9 after 18-24 hrs by two-fold serial dilution method; in short: as §1
[19] = tested on: Klebsiella pneumoniae; assay: Antimicrobial activity against extended spectrum beta-lactamases-producing Klebsiella pneumoniae 10-3 after 18-24 hrs by two-fold serial dilution method; in short: as §1
[20] = tested on: Staphylococcus aureus; assay: Antimicrobial activity against extended spectrum beta-lactamases-producing methicillin-sensitive Staphylococcus aureus 10-13 after 18-24 hrs by two-fold serial dilution method; in short: as §1
[21] = tested on: Escherichia coli; assay: Antimicrobial activity against extended spectrum beta-lactamases-producing Escherichia coli 10-3 after 18-24 hrs by two-fold serial dilution method; in short: as §1
[22] = tested on: Pseudomonas aeruginosa; assay: Antimicrobial activity against extended spectrum beta-lactamases-producing Pseudomonas aeruginosa 10-15 after 18-24 hrs by two-fold serial dilution method; in short: as §1
[23] = tested on: Escherichia coli; assay: Antimicrobial activity against Escherichia coli 10-2 after 18-24 hrs by two-fold serial dilution method; in short: as §1
[24] = tested on: Streptococcus pneumoniae; assay: Antimicrobial activity against extended spectrum beta-lactamases-producing Streptococcus pneumoniae 10-4 after 18-24 hrs by two-fold serial dilution method; in short: as §1
[25] = tested on: Streptococcus pneumoniae; assay: Antimicrobial activity against extended spectrum beta-lactamases-producing Streptococcus pneumoniae 10-1 after 18-24 hrs by two-fold serial dilution method; in short: as §1
[26] = tested on: Staphylococcus aureus; assay: Antimicrobial activity against extended spectrum beta-lactamases-producing methicillin-resistant Staphylococcus aureus 10-15 after 18-24 hrs by two-fold serial dilution method; in short: as §2
[27] = tested on: Enterococcus faecalis; assay: Antimicrobial activity against Enterococcus faecalis 10-5 after 18-24 hrs by two-fold serial dilution method; in short: as §1
[28] = tested on: Enterococcus faecium; assay: Antimicrobial activity against Enterococcus faecium 10-5 after 18-24 hrs by two-fold serial dilution method; in short: as §1
[29] = tested on: Pseudomonas aeruginosa; assay: Antimicrobial activity against extended spectrum beta-lactamases-producing Pseudomonas aeruginosa 10-20 after 18-24 hrs by two-fold serial dilution method; in short: as §1
[30] = tested on: Staphylococcus epidermidis; assay: Antimicrobial activity against extended spectrum beta-lactamases-producing methicillin-resistant Staphylococcus epidermidis 10-13 after 18-24 hrs by two-fold serial dilution method; in short: as §2
[31] = tested on: Staphylococcus aureus; assay: Antimicrobial activity against Staphylococcus aureus ATCC […] after 18-24 hrs by two-fold serial dilution method; in short: as §1
[32] = tested on: Pseudomonas aeruginosa; assay: Antimicrobial activity against extended spectrum beta-lactamases-producing Pseudomonas aeruginosa 10-5 after 18-24 hrs by two-fold serial dilution method; in short: as §1
[33] = tested on: Staphylococcus epidermidis; assay: Antimicrobial activity against extended spectrum beta-lactamases-producing methicillin-sensitive Staphylococcus epidermidis 10-11 after 18-24 hrs by two-fold serial dilution method; in short: as §1
[34] = tested on: Escherichia coli; assay: Antimicrobial activity against Escherichia coli 10-3 after 18-24 hrs by two-fold serial dilution method; in short: as §1
[35] = tested on: Escherichia coli; assay: Antimicrobial activity against Escherichia coli 10-1 after 18-24 hrs by two-fold serial dilution method; in short: as §1
[36] = tested on: Staphylococcus epidermidis; assay: Antimicrobial activity against extended spectrum beta-lactamases-producing methicillin-sensitive Staphylococcus epidermidis 10-15 after 18-24 hrs by two-fold serial dilution method; in short: as §1

Structure (SMILES) | MIC [1] [µg/mL] | MIC [2] [µg/mL] | MIC [3] [µg/mL] | MIC [4] [µg/mL] | MIC [5] [µg/mL] | MIC [6] [µg/mL] | MIC [7] [µg/mL] | MIC [8] [µg/mL] | MIC [9] [µg/mL] | MIC [10] [µg/mL] | MIC [11] [µg/mL] | MIC [12] [µg/mL] | MIC [13] [µg/mL] | MIC [14] [µg/mL] | MIC [15] [µg/mL] | MIC [16] [µg/mL] | MIC [17] [µg/mL] | MIC [18] [µg/mL] | MIC [19] [µg/mL] | MIC [20] [µg/mL] | further results
COc1cccc(OC)c1CO/N=C1\CN(c2nc3c(cc2F)c(=O)c(C(=O)O)cn3C2CC2)CC1CN.CS(=O)(=O)O (racemic) | 64 | 0.25 | 0.25 | > 128 | 8 | 1 | 2 | > 128 | 64 | 2 | 8 | > 128 | 1 | 4 | 0.125 | 4 | 4 | 8 | > 128 | 0.125 | MIC [21]: 16 µg/mL; MIC [22]: 4 µg/mL; MIC [23]: 8 µg/mL; MIC [24]: 0.25 µg/mL; MIC [25]: 0.125 µg/mL; MIC [26]: 0.5 µg/mL; MIC [27]: 0.5 µg/mL; MIC [28]: 8 µg/mL; MIC [29]: 2 µg/mL; MIC [30]: 0.25 µg/mL; MIC [31]: 0.03 µg/mL; MIC [32]: 4 µg/mL; MIC [33]: 0.125 µg/mL; MIC [34]: 8 µg/mL; MIC [35]: > 128 µg/mL; MIC [36]: 0.5 µg/mL
CS(=O)(=O)O.NCC1CN(c2nc3c(cc2F)c(=O)c(C(=O)O)cn3C2CC2)C/C1=N\OCc1ccc2c(c1)OCCO2 (racemic) | > 128 | 0.5 | 0.25 | 128 | 32 | 1 | 2 | > 128 | > 128 | 4 | 4 | 16 | 1 | 2 | 0.06 | 2 | 2 | 8 | 4 | 0.06 | MIC [21]: > 128 µg/mL; MIC [22]: 2 µg/mL; MIC [23]: 4 µg/mL; MIC [24]: 2 µg/mL; MIC [25]: 0.5 µg/mL; MIC [26]: 0.5 µg/mL; MIC [27]: 0.5 µg/mL; MIC [28]: 8 µg/mL; MIC [29]: 2 µg/mL; MIC [30]: 0.5 µg/mL; MIC [31]: 0.06 µg/mL; MIC [32]: 2 µg/mL; MIC [33]: 0.5 µg/mL; MIC [34]: 4 µg/mL; MIC [35]: 16 µg/mL; MIC [36]: 0.5 µg/mL
CS(=O)(=O)O.NCC1CN(c2nc3c(cc2F)c(=O)c(C(=O)O)cn3C2CC2)C/C1=N\OCc1cc2c(cc1Cl)OCO2 (racemic) | > 128 | 2 | 0.25 | 128 | 8 | 4 | 8 | 128 | > 128 | 8 | 16 | > 128 | 2 | 8 | 0.06 | 8 | 8 | 8 | > 128 | 0.03 | MIC [21]: > 128 µg/mL; MIC [22]: 32 µg/mL; MIC [23]: 16 µg/mL; MIC [24]: 2 µg/mL; MIC [25]: 0.5 µg/mL; MIC [26]: 1 µg/mL; MIC [27]: 1 µg/mL; MIC [28]: 8 µg/mL; MIC [29]: 4 µg/mL; MIC [30]: 2 µg/mL; MIC [31]: 0.015 µg/mL; MIC [32]: 8 µg/mL; MIC [33]: 0.25 µg/mL; MIC [34]: 16 µg/mL; MIC [35]: > 128 µg/mL; MIC [36]: 2 µg/mL
CS(=O)(=O)O.Cc1ccc(CO/N=C2\CN(c3nc4c(cc3F)c(=O)c(C(=O)O)cn4C3CC3)CC2CN)cc1C (racemic) | > 128 | 1 | 0.015 | > 128 | 8 | 4 | 8 | > 128 | > 128 | 4 | 16 | > 128 | 2 | 4 | < 0.008 | 8 | 4 | 8 | > 128 | 0.06 | MIC [21]: > 128 µg/mL; MIC [22]: 8 µg/mL; MIC [23]: 8 µg/mL; MIC [24]: 0.5 µg/mL; MIC [25]: 0.125 µg/mL; MIC [26]: 0.25 µg/mL; MIC [27]: 0.5 µg/mL; MIC [28]: 8 µg/mL; MIC [29]: 8 µg/mL; MIC [30]: 1 µg/mL; MIC [31]: 0.008 µg/mL; MIC [32]: 4 µg/mL; MIC [33]: 0.25 µg/mL; MIC [34]: 8 µg/mL; MIC [35]: 64 µg/mL; MIC [36]: 1 µg/mL
